Laboratory results reported in ChEMBL document CHEMBL1255546, “Discovery of potent and selective histamine H3 receptor inverse agonists based on the 3,4-dihydro-2H-pyrazino[1,2-a]indol-1-one scaffold” (Bioorg Med Chem Lett, 2010).
In brackets after ≈: the same amount, converted by molar mass. Activity calls are given as the source filed them. The calls are words filed in the database; no cut-off is given here.

Assays:
[1] = molecular target: T1, Histamine H3 receptor (Homo sapiens, UniProt Q9Y5N1); assay: Inverse agonist activity at human recombinant histamine H3 receptor assessed as effect on [35S]GTPgammaS binding; type: functional
T1 sequence (Q9Y5N1 whole entry): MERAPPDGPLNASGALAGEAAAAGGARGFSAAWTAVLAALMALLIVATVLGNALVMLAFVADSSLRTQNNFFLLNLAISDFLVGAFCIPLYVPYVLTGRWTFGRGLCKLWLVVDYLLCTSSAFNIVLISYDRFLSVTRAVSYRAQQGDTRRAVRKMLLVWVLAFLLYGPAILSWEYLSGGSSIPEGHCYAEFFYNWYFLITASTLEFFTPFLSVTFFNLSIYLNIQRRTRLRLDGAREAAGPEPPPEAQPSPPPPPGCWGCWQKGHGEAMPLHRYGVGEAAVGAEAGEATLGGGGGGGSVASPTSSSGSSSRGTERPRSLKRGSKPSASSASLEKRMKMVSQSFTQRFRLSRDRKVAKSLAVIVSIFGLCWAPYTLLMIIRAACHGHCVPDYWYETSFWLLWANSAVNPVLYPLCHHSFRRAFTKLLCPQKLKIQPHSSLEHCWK

[2] = molecular target: Histamine H1 receptor (Homo sapiens) (UniProt P35367); assay: Displacement of [3H]-mepyramine from human histamine H1 receptor; parameters: concentration or dose not given beside the values; details: concentration not given here
Chain of Histamine H1 receptor (Homo sapiens) (P35367 whole entry): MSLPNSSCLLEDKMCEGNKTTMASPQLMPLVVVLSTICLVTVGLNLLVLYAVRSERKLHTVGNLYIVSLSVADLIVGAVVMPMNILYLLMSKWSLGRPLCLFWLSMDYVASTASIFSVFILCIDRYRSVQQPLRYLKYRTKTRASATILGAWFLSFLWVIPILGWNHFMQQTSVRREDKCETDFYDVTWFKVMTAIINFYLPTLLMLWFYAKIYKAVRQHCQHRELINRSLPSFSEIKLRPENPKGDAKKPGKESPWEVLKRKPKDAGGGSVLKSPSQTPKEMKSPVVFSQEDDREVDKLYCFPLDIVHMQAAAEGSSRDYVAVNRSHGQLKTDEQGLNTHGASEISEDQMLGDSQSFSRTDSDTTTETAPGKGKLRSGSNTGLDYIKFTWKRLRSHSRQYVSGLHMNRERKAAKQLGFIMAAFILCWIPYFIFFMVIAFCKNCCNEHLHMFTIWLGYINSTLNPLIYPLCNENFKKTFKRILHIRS
How it was run: (§1)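 Radioligand displacement assays, single determination (n = 1) each: [3H]-mepyramine at H1, [3H]-tiotidine at H2, [3H]-histamine at H4.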

[3] = molecular target: Histamine H2 receptor (Homo sapiens) (UniProt P25021); assay: Displacement of [3H]-tiotidine from human histamine H2 receptor; parameters: concentration or dose not given beside the values; details: concentration not given here; how it was run: as §1
Chain of Histamine H2 receptor (Homo sapiens) (P25021 whole entry): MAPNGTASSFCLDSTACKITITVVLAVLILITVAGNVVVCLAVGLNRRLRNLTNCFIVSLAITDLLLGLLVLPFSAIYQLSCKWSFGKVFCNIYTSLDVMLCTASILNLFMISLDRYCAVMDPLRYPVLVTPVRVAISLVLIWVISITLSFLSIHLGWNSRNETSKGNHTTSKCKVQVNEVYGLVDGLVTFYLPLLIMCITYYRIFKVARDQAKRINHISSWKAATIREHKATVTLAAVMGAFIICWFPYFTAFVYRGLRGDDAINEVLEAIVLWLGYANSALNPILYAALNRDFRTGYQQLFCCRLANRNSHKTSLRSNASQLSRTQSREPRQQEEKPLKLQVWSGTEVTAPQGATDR

[4] = molecular target: Histamine H4 receptor (Homo sapiens) (UniProt Q9H3N8); assay: Displacement of [3H]-histamine from human histamine H4 receptor; parameters: concentration or dose not given beside the values; details: concentration not given here; how it was run: as §1
[5] = molecular target: T1, Histamine H3 receptor; assay: Displacement of [3H]-RAMH from human histamine H3 receptor
[6] = molecular target: Cytochrome P450 2D6 (Homo sapiens, UniProt P10635); assay: Inhibition of CYP2D6; type: ADME
Chain of Cytochrome P450 2D6 (P10635 whole entry): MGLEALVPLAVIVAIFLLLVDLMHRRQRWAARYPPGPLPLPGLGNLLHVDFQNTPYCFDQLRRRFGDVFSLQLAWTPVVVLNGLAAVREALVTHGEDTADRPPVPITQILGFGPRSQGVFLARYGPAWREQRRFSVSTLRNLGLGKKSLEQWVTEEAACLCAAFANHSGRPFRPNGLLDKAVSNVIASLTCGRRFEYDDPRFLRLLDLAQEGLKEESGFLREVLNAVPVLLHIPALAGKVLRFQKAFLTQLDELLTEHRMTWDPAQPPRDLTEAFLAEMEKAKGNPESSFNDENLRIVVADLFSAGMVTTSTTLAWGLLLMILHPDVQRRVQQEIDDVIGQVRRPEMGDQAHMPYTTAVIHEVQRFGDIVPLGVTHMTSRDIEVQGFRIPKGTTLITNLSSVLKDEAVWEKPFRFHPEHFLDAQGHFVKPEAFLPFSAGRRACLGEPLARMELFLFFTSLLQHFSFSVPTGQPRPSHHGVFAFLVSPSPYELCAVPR

[7] = molecular target: Cytochrome P450 2C9 (Homo sapiens, UniProt P11712); assay: Inhibition of CYP2C9; type: ADME
Chain of Cytochrome P450 2C9 (P11712 whole entry): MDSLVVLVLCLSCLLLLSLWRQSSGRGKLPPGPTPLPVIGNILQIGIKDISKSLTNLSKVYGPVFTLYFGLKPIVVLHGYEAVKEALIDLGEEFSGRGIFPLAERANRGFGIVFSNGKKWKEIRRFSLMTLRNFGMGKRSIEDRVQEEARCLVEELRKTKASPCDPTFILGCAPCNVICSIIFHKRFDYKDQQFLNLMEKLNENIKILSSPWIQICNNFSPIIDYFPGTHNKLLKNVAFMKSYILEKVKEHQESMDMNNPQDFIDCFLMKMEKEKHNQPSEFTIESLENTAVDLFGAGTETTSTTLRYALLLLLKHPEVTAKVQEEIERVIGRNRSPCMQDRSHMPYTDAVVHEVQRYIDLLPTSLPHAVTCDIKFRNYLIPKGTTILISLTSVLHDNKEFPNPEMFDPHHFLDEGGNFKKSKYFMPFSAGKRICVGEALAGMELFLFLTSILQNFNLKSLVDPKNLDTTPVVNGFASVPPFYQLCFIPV

[8] = molecular target: Cytochrome P450 3A4 (Homo sapiens, UniProt P08684); assay: Inhibition of CYP3A4; type: ADME
Chain of Cytochrome P450 3A4 (P08684 whole entry): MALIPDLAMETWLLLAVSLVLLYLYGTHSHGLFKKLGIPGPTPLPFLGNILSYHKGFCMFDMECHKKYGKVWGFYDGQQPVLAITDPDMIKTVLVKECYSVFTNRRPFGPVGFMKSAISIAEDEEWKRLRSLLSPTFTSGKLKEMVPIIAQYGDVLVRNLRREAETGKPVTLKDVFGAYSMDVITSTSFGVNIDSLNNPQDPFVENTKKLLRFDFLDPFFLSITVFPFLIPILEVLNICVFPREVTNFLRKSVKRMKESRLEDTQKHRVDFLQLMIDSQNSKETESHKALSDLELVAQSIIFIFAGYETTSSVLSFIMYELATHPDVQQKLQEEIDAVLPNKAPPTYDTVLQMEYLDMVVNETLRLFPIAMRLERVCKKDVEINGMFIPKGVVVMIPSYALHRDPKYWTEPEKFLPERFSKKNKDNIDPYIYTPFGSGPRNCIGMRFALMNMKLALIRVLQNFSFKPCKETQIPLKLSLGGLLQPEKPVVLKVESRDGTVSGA

[9] = Aqueous solubility of the compound in 0.05 M phosphate buffer at pH 6.5; type: physicochemical
[10] = Intrinsic clearance in human liver microsomes; type: ADME, Microsome
[11] = Lipophilicity, log D of the compound at pH 7.4; type: physicochemical; details: buffer
[12] = Intrinsic clearance in rat liver microsomes; type: ADME, Microsome
[13] = molecular target: T2, Histamine H3 receptor (Rattus norvegicus, UniProt Q9QYN8); assay: Binding affinity to rat histamine H3 receptor
T2 sequence (Q9QYN8 whole entry): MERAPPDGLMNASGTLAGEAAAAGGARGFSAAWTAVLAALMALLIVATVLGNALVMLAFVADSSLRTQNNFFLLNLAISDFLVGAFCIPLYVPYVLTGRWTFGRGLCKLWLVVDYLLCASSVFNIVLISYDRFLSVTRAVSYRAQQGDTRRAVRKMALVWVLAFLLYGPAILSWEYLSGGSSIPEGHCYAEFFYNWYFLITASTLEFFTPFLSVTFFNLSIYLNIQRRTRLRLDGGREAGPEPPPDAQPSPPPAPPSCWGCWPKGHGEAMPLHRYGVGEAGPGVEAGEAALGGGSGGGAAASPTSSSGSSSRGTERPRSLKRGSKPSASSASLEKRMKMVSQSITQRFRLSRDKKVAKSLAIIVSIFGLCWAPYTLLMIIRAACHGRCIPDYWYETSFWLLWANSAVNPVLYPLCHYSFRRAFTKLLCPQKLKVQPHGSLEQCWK

[14] = test system: Rattus norvegicus; assay: Toxicity in rat assessed as change in behavioral effect at 10 mg/kg, po measured for 1 hr; type: organism-based; parameters: dose 10 mg/kg, route oral; details: in vivo
[15] = test system: Rattus norvegicus; assay: Inhibition of (R)-alpha-methyl histamine-induced increased water intake in rat dipsogenia model at 10 mg/kg, po; type: functional
[16] = molecular target: T2, Histamine H3 receptor; assay: Inverse agonist activity at rat histamine H3 receptor; type: functional
[17] = test system: Rattus norvegicus; assay: Inhibition of water intake in rat dipsogenia model at 10 mg/kg, po; type: functional, organism-based; parameters: dose 10 mg/kg
[18] = molecular target: T1, Histamine H3 receptor; details: 3 uM

| SMILES | EC50 [1] | inhibition [2] | inhibition [3] | inhibition [4] | Ki [5] | IC50 [6] | IC50 [7] | IC50 [8] | solubility [9] | microsomal CLint [10] | logD [11] | microsomal CLint [12] | Ki [13] | EC50 [16] | inhibition [18] | Activity [14] | inhibition in vivo at 10 mg/kg [15] | inhibition [17] |
| --- | --- | --- | --- | --- | --- | --- | --- | --- | --- | --- | --- | --- | --- | --- | --- | --- | --- | --- |
| CC(C)N1CCC(Oc2ccc3c(c2)cc2n3CCN(Cc3ccccc3F)C2=O)CC1 | 28 nM | 16% | 6% | 1% | 6 nM |  |  |  |  |  |  |  |  |  |  |  |  |  |
| C[C@H]1CC[C@H](C)N1CCCOc1ccc2c(c1)cc1n2CCNC1=O | 24 nM | 16% | 17% | 6% | 11 nM |  |  |  |  |  |  |  |  |  |  |  |  |  |
| CC(C)N1CCC(Oc2ccc3c(c2)cc2n3CCN(CC(F)(F)F)C2=O)CC1 | 40 nM | -1% | -6% | -4% | 34 nM |  |  |  |  |  |  |  |  |  |  |  |  |  |
| CC(C)N1CCC(Oc2ccc3c(c2)cc2n3CCN(CCO)C2=O)CC1 | 56 nM | -1% | 14% | -5% | 46 nM | 0.9 µM | > 50 µM | > 50 µM | > 406 µg/mL | 9 µL/min/mg | -0.25 | 11 µL/min/mg |  |  |  |  |  |  |
| C[C@@H]1CCCN1CCCOc1ccc2c(c1)cc1n2CCNC1=O | 4 nM | 13% | 4% | -4% | 7 nM | > 50 µM | > 50 µM | > 50 µM | > 436 µg/mL |  | 0.13 | 37 µL/min/mg |  |  |  |  |  |  |
| CC(C)N1CCC(Oc2ccc3c(c2)cc2n3CCN(Cc3cccc(F)c3)C2=O)CC1 | 23 nM | 24% | 21% | 4% | 14 nM |  |  |  |  |  |  |  |  |  |  |  |  |  |
| CC(C)N1CCC(Oc2ccc3c(c2)cc2n3CCCN(CC3CC3)C2=O)CC1 | 36 nM | 5% | 15% | -7% |  |  |  |  |  |  |  |  |  |  |  |  |  |  |
| CC(C)N1CCC(Oc2ccc3c(c2)cc(C(=O)N2CCC(F)(F)CC2)n3C(C)C)CC1 | 2 nM | 9% | -6% | 7% | 2 nM | 5 µM | > 50 µM | > 50 µM | > 589 µg/mL | 4 µL/min/mg | 1.67 | 12 µL/min/mg |  |  |  |  |  |  |
| CC(C)N1CCC(Oc2ccc3c(c2)cc2n3CCN(CC3CC3)C2=O)CC1 | 28 nM |  | 6% | 7% | 9 nM | > 50 µM | > 50 µM | > 50 µM | > 508 µg/mL | 14 µL/min/mg | 1.09 | 9 µL/min/mg |  |  |  |  |  |  |
| O=C1NCCn2c1cc1cc(OCCCN3CCCCC3)ccc12 | 74 nM | 33% | 45% | 8% | 18 nM |  |  |  |  |  |  |  |  |  |  |  |  |  |
| COCCN1CCn2c(cc3cc(OC4CCN(C(C)C)CC4)ccc32)C1=O | 51 nM |  | 6% | 0% | 19 nM |  |  |  |  |  |  |  |  |  |  |  |  |  |
| CC(C)N1CCC(Oc2ccc3c(c2)cc2n3CCN(Cc3ccc(F)cc3)C2=O)CC1 | 14 nM | 17% | -3% | 1% | 7 nM | 35 µM | > 50 µM | > 50 µM | 382 µg/mL (≈ 877 µM) | 5 µL/min/mg | 2.06 | 17 µL/min/mg |  |  |  |  |  |  |
| CC(C)N1CCC(Oc2ccc3c(c2)cc2n3CCN(Cc3ccccn3)C2=O)CC1 | 14 nM | 6% | 4% | -3% | 6 nM |  |  |  |  |  |  |  |  |  |  |  |  |  |
| C[C@H]1CCCN1CCCOc1ccc2c(c1)cc1n2CCNC1=O | 140 nM | 11% | 10% | 4% | 21 nM |  |  |  |  |  |  |  |  |  |  |  |  |  |
| CC(C)N1CCC(Oc2ccc3c(c2)cc2n3CCN(Cc3cccnc3)C2=O)CC1 | 13 nM | 3% | 3% | 3% | 5 nM |  |  |  |  |  |  |  |  |  |  |  |  |  |
| CC(C)N1CCC(Oc2ccc3[nH]c4c(c3c2)CCNC4=O)CC1 |  |  |  |  | > 3000 nM |  |  |  |  |  |  |  |  |  | 35% |  |  |  |
| O=C1NCCn2c1cc1cc(OC3CCN(CC4CC4)CC3)ccc12 |  | -4% | 9% | 3% | 129 nM |  |  |  |  |  |  |  |  |  |  |  |  |  |
| CC(C)N1CCC(Oc2ccc3c(c2)cc2n3CCN(C(C)C)C2=O)CC1 | 25 nM | -6% | -2% | -6% | 27 nM |  |  |  |  |  |  |  |  |  |  |  |  |  |
| CC(C)N1CCC(Oc2ccc3c(c2)cc2n3CCN(Cc3ccncc3)C2=O)CC1 | 12 nM | 4% |  | 3% | 5 nM | > 50 µM | > 50 µM | 6 µM | > 456 µg/mL | 8 µL/min/mg | 0.64 | 27 µL/min/mg |  |  |  |  |  |  |

Continued, in another order:

| EC50 [1] | inhibition [2] | inhibition [3] | inhibition [4] | Ki [5] | IC50 [6] | IC50 [7] | IC50 [8] | solubility [9] | microsomal CLint [10] | logD [11] | microsomal CLint [12] | Ki [13] | EC50 [16] | inhibition [18] | SMILES | Activity [14] | inhibition in vivo at 10 mg/kg [15] | inhibition [17] |
| --- | --- | --- | --- | --- | --- | --- | --- | --- | --- | --- | --- | --- | --- | --- | --- | --- | --- | --- |
| 48 nM | -4% | 11% | 0% | 31 nM | 15 µM | > 50 µM | > 50 µM | > 455 µg/mL | 1 µL/min/mg | 0.13 | 23 µL/min/mg |  |  |  | CC(C)N1CCC(Oc2ccc3c(c2)cc2n3CCN(C)C2=O)CC1 |  |  |  |
| 38 nM | 1% |  | 6% | 25 nM | 4 µM | > 50 µM | > 50 µM | > 436 µg/mL | 1 µL/min/mg | -0.05 | 70 µL/min/mg |  |  |  | CC(C)N1CCC(Oc2ccc3c(c2)cc2n3CCNC2=O)CC1 |  |  |  |
| 14 nM | -2% | 26% | 15% | 6 nM | > 50 µM | > 50 µM | > 50 µM | > 455 µg/mL | 3 µL/min/mg | 0.23 |  |  |  |  | CC(C)N1CCC(Oc2ccc3c(c2)cc2n3C[C@H](C)NC2=O)CC1 |  |  |  |
| 46 nM | 2% | 13% | 7% | 9 nM | > 50 µM | > 50 µM | > 50 µM | 284 µg/mL (≈ 832 µM) | 7 µL/min/mg | 0.28 | 10 µL/min/mg |  |  |  | CC(C)N1CCC(Oc2ccc3c(c2)cc2n3C[C@@H](C)NC2=O)CC1 |  |  |  |
| 18 nM | 3% | 8% | 12% | 5 nM | > 50 µM | > 50 µM | > 50 µM | > 441 µg/mL | 6 µL/min/mg | 1.4 | 10 µL/min/mg | 12 nM | 18 nM |  | CC(C)N1CCC(Oc2ccc3c(c2)cc2n3C[C@@H](C)N(CC3CC3)C2=O)CC1 | Non-toxic | 64% | inactive |
| 29 nM | -4% | 10% | 9% | 26 nM | 22 µM | > 50 µM | > 50 µM | > 455 µg/mL |  | 0.23 | 29 µL/min/mg |  |  |  | CC(C)N1CCC(Oc2ccc3c(c2)cc2n3[C@H](C)CNC2=O)CC1 |  |  |  |
| 2 nM | 10% | -3% | 1% | 2 nM | > 50 µM | > 50 µM | > 50 µM | 506 µg/mL (≈ 1070 µM) | 7 µL/min/mg | 2.32 | 20 µL/min/mg |  |  |  | CC(C)N1CCC(Oc2cc3cc4n(c3cc2Br)[C@@H](C)CN(CC2CC2)C4=O)CC1 |  |  |  |
| 26 nM | 3% | 9% | -3% | 17 nM | > 50 µM | > 50 µM | > 50 µM | > 455 µg/mL |  | 0.07 | 28 µL/min/mg |  |  |  | CC(C)N1CCC(Oc2ccc3c(c2)cc2n3CCCNC2=O)CC1 |  |  |  |
| 94 nM | 11% | 9% | 10% | 42 nM | > 50 µM | > 50 µM | 26 µM | 345 µg/mL (≈ 1010 µM) | 4 µL/min/mg | 0.28 |  |  |  |  | CC(C)N1CCC(Oc2ccc3c(c2)cc2n3[C@@H](C)CNC2=O)CC1 |  |  |  |
| 4 nM |  | 18% | -10% | 4 nM | > 50 µM | > 50 µM | > 50 µM | > 526 µg/mL | 1 µL/min/mg | 1.13 | 12 µL/min/mg |  |  |  | CC(C)N1CCC(Oc2cc3cc4n(c3cc2Br)[C@@H](C)CNC4=O)CC1 |  |  |  |
